# Bioassay records (PubChem)
# OX1R antag-1: blocks the human orexin 1 receptor; O43613; OX1R-expressing cells, FRET antagonist read-out; inhibition, % at 6.6 µM; 1.8% of 330,000 active; in the data active means inhibition mostly above about 38%, no sharp cut-off; inactive means mostly below about 40%;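 further: 0% = agonist challenge alone and 100% = reference antagonist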
# OXTR agonist: human OXTR agonism | 0.32% of 320,000 active | AID 2435 | activation, % at 3 µM | P30559 | CHO-OTR cells, Fluo-8 calcium fluorescence; normalized: DMSO 0%, oxytocin 100%;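 active means activation above the mean of all tested compounds plus 3 SD, cutoff set per screening run, cut at about 20% in these data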;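 further: peak over basal fluorescence ratio from a 100 s FLIPR kinetic read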
# CHO parental Ca: counter-screen: ATP calcium response change in parental CHO cells. parental CHO-K1, ATP-induced calcium, Fluo-8 fluorescence. inhibition, % at 5.6 µM. 0.63% of 330,000 active. AID 463079;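 active means inhibition above that plate's mean sample inhibition plus 3 SD, cut at about 26% in these data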;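 further: 0% = ATP-challenged DMSO wells and 100% = DMSO wells without ATP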
#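 Assay system: untransfected parental CHO cell line. Also added: ATP agonist challenge. Dosing: one dose, 5.6 µM nominal. Measured by: Fluo-8 fluorescence. Read-out: % inhibition. Benchmarks: ATP wells versus no-ATP DMSO wells. Repeats: no replicates.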
# OX1R antag-2: blocks the human orexin 1 receptor; O43613; CHO/OX1R cells, Fluo-8 calcium fluorescence, orexin A; inhibition, % at 5 µM; 0.43% of 330,000 active;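 active means inhibition above its plate's threshold, mean inhibition of all tested compounds on the plate plus 3 SD, cut at about 37% in these data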;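 further: 0% = orexin A challenge wells and 100% = SB-334867-A antagonist wells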
# V1aR counter: activates human V1a receptor in oxytocin agonist counter-screen; P37288; CHO-V1R cells, Fluo-8 calcium fluorescence, agonist mode; 0% DMSO, 100% 3 nM vasopressin; activation, % at 3 µM; 0.25% of 320,000 active;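 active means activation above the mean activation of all tested compounds plus 3 SD, per screening run, cut at about 20% in these data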;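 further: signal is peak over basal fluorescence ratio across a 100 second FLIPR read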
# Target sequence (P37288 whole entry, looked up): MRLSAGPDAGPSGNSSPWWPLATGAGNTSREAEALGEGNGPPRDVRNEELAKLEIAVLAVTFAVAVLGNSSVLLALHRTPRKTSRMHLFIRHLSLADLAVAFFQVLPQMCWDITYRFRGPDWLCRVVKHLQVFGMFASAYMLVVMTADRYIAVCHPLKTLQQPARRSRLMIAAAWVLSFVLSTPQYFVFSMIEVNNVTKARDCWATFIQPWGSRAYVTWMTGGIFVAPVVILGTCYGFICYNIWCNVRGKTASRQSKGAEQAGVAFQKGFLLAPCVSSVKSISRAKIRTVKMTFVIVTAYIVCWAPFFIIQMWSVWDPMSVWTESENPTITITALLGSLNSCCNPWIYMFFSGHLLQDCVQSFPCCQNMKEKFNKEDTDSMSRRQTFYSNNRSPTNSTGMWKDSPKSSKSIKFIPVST
# OXTR potentiate: potentiators of human oxytocin receptor; AID 2445; 0.061% of 320,000 active; CHO-OTR cells, Fluo-8 calcium fluorescence, potentiator mode; 0% = oxytocin EC15, 100% = EC100; activation, % at 3 µM;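 active means activation above that plate's cutoff, the mean activation of tested compounds plus 3 SD, cut at about 6.6% in these data, passing the limit was not always enough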;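 further: 100% uses oxytocin at 75 nM as the full agonist control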
#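 assay system = CHO-OTR cells, human receptor | schedule = compound 6 min at room temperature before oxytocin, 100 s read | detection = Fluo-8 intracellular calcium fluorescence, ex 470-495, em 515-575 nm | evaluation = normalized max/min fluorescence ratio, % activation | control set = EC15 oxytocin alone as 0%, 75 nM oxytocin (EC100) as 100%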
# OX1R HTRF conf: OX1R (human) antagonism, HTRF confirmed; shares compounds with OX1R antag-1; OX1R-expressing cells, HTRF antagonist assay; inhibition, % at 6.6 µM; 49% of 1,800 active; in the data active means inhibition above about 55%;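 further: CHO cells expressing OX1R stimulated with orexin A at about EC80; 0% = agonist challenge alone and 100% = reference antagonist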
# CHO-K1 HTRF: counter-screen for OX1R antagonists: effect in parental CHO-K1 cells. shares compounds with OX1R antag-1. HTRF counterscreen. inhibition, % at 6.6 µM. 48% of 1,800 active; in the data active means inhibition above about 17%;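 further: 0% = agonist challenge with vehicle and 100% = vehicle alone without agonist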
# * marks the source's active call; other numbers are inactive results; x = no result given; + = active, no number. An excerpt weighted towards active compounds, which were near 2.7% of everything screened.
SMILES,OX1R antag-1,OXTR agonist,CHO parental Ca,OX1R antag-2,V1aR counter,OXTR potentiate,OX1R HTRF conf,CHO-K1 HTRF
CS(=O)(=O)c1ccc(Cl)c(NC(=O)C2CCCN(C(=O)c3ccc(Cl)cc3)C2)c1 (stereo unspecified),13,0,-2,-8,-1,2,x,x
O=C(CSc1n[nH]c(=O)[nH]c1=O)c1ccc([N+](=O)[O-])cc1,134*,0,-6,-14,0,-1,56*,80*
CCN(CC)C(=O)CN(C)S(=O)(=O)c1cccc2nsnc12,114*,-1,-1,-20,0,-3,40,38*
Cc1ccc(C2(C(=O)N3CCC(n4nc(-c5ccccc5)oc4=O)CC3)CC2)cc1,10,-2,-39,-42,0,-6,x,x
O=S(=O)(c1cccs1)N1CN(C2CCCCC2)c2nc3ccccc3nc21,28,-1,-34,-17,-1,-2,x,x
Cc1cccn2c(=O)c3cc(C#N)c(=NC(=O)c4ccccc4)n(Cc4ccco4)c3nc12,88*,1,-10,-18,-1,-4,52,41*
Cc1ccc(S(=O)(=O)N2CCC(NC(=O)C3CCCCC3)CC2)cc1,4,0,10,13,0,1,x,x
O=C(O)/C=C\C(=O)NCc1cccnc1,11,0,5,-8,0,-6,x,x
Cc1ccc(C(=O)N/C(=C/c2ccc(-c3ccc([N+](=O)[O-])cc3)o2)C(=O)NCCCN(C)C)cc1,21,4,0,-23,4,-4,x,x
O=S(=O)(c1ccc(Br)s1)N1CCN(CCOc2ccccc2)CC1,4,-2,-9,-2,7,-12,x,x
CC(=O)Nc1ccc2c3c(cccc13)C(=O)N(c1ccccc1)C2=O,110*,0,1,-13,-1,-10,41,63*
Cc1c(NC(=O)CN2C(=O)C(=O)c3ccccc32)c(=O)n(-c2ccccc2)n1C,80*,1,-12,-16,1,-3,53,51*
O=C(CSc1nc(O)c(C2CCCCC2)c(=O)[nH]1)Nc1ccccc1Cl,79*,0,-13,-10,-1,4,20,1
COC(=O)c1cc(Br)ccc1NC(=O)CSCc1c(C)noc1C,13,1,-16,-20,2,-8,x,x
O=C(N=Nc1c(O)[nH]c2ccccc12)c1cccs1,108*,-1,-16,5,1,-12,101*,18*
CCC(Oc1ccccc1)C(=O)Nc1ncc([N+](=O)[O-])s1 (stereo unspecified),79*,14,9,3,8,-16,29,15
Cc1cc(C(=O)Cn2nc(C(=O)O)c3ccccc3c2=O)c(C)n1-c1ccccc1,24,-2,-8,-6,0,-7,x,x
Nc1nonc1-n1nnc(C(=O)N/N=C/c2cccc(F)c2)c1-c1ccccc1,18,5,-17,-20,6,-12,x,x
Nc1ccc2oc(-c3cccc4ccccc34)nc2c1,82*,0,-5,-4,-1,-5,68*,1
O=C(N/N=C/c1ccccn1)c1ccc([N+](=O)[O-])cc1,83*,1,-6,-12,1,-3,46,42*
COC(=O)[C@]1(Cc2ccccc2)N[C@H](c2ccc(-c3ccc4c(c3)OCO4)cc2)[C@@H]2C(=O)N(C)C(=O)[C@@H]21,18,1,-7,-11,2,-2,x,x
COc1ccc(NC(=O)c2ccc(NCC3CCCO3)c([N+](=O)[O-])c2)cc1 (stereo unspecified),77*,1,0,5,2,-4,29,18*
CCN(CC)C1=NS(=O)(=O)c2cc([N+](=O)[O-])ccc21,+,1,1,-12,1,-14,48,97*
NC(=O)c1ccccc1NC(=O)c1ccccc1Cl,5,1,-10,-16,0,0,x,x
Cn1cc([N+](=O)[O-])c(C(=O)Nc2ccc(C3CCCCC3)cc2)n1,25,3,-1,-16,0,-13,x,x
